# UBC13 polyUb – blocks human UBC13 polyubiquitin chain formation; P61088; TR-FRET; inhibition, % at 20 µM; hit rate 0.47% among 330,000; AID 485273; in the data active = inhibition above about 45%, passing the limit was not always enough
# Neddyl block – inhibitors of human cullin neddylation; P61081+Q13564; TR-FRET cullin neddylation, biochemical; calls only at 25 µM; hit rate 0.58% among 360,000; AID 651699; in the data active = inhibition above about 36%
# RAD52 inh – RAD52 (human) annealing inhibition. AID 651710. recombinant RAD52 DNA annealing, FRET fluorescence. inhibition, % at 18.7 µM. hit rate 0.46% among 360,000;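 active = every replicate showing at least 50% inhibition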
# DNA FID counter – fluorescent intercalator displacement, NS3 helicase counter-screen. DNA fluorescent intercalator displacement, fluorescence. inhibition, % at 7.9 µM. hit rate 0.17% among 290,000; in the data active = inhibition above about 37%;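 note: 0% = vehicle and 100% = reference compound; higher means more ethidium bromide displaced from hairpin DNA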
# Apaf-1 inh – blocks human Apaf-1 apoptosome activity. reconstituted apoptosome caspase-3 activity, DEVD-Rh110 fluorescence. hit rate 0.71% among 330,000. O14727. inhibition, % at 20 µM; active = inhibition of at least 40% at 20 µM;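 note: plate controls were DMSO wells for no effect and DEVD-CHO caspase inhibitor wells for full effect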
#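 System: Apoptosome proteins | Medium: Hepes pH 7.5 with detergent and BSA | Also added: Cytochrome c trigger plus (Z-DEVD)2-Rh110 caspase-3 substrate | Incubation: 30 min compound preincubation, 50 min activation, room temperature | Detection: Rhodamine 110 fluorescence at Ex 480/Em 540 nm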
# RAD54 branch – blocks human RAD54 Holliday junction branch migration; Q92698; FAM/BHQ fluorescence; inhibition, % at 10.4 µM; hit rate 0.14% among 360,000;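 active = mean normalized replicate activity at least 40 and at least half of replicates scoring 40 or more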;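 note: 0% = median of neutral control wells and 100% = median of positive control wells; inhibitors cause a drop in the FAM fluorescence signal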
# Target sequence (Q92698 whole entry, looked up): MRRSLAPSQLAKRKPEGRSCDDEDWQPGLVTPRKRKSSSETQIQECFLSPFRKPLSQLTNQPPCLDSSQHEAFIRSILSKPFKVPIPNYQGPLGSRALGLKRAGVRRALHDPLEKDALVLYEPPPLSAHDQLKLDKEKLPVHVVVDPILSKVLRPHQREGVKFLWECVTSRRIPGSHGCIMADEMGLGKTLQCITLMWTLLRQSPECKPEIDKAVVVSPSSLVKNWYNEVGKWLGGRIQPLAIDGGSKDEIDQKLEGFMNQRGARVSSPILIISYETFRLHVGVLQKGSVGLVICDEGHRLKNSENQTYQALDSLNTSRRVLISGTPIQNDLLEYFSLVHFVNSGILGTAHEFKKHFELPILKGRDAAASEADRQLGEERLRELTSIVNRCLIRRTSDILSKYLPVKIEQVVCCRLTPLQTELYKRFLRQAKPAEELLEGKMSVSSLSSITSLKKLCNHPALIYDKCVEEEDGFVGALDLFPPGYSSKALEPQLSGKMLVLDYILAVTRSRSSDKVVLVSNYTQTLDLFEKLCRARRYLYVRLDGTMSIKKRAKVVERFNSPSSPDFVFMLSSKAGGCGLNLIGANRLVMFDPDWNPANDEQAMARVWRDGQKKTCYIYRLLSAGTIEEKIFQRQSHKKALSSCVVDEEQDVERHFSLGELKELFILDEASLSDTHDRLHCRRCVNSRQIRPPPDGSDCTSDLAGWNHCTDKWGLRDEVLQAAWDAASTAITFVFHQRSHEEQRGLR
# Neddyl inh conf – confirmation of human cullin neddylation inhibitors; TR-FRET cullin neddylation biochemical assay; calls only at 25 µM; hit rate 13% among 1,800; shares compounds with Neddyl block; in the data active = inhibition above about 40%;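 note: neddylation substrate is the cullin 1 ring ligase complex with SKP2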
# * marks the source's active call; other numbers are inactive results; i = inactive; · = no result given; + = active, no number. A selection: hits, their analogues and other compounds. The true share with any hit is near 1.6%.
SMILES,UBC13 polyUb,Neddyl block,RAD52 inh,DNA FID counter,Apaf-1 inh,RAD54 branch,Neddyl inh conf
CCc1nc(Nc2ccc(N3CCN(C(C)=O)CC3)cc2)c2oc3ccccc3c2n1,12,+,·,-24,6,43,i
O=C(CCCN1C(=O)c2cccc3cccc(c23)C1=O)NCc1ccco1,-9,i,-15,9,0,·,·
CC(C)NC(=O)N(C)C[C@@H]1Oc2cc(C#Cc3ccc(F)cc3)ccc2S(=O)(=O)N([C@@H](C)CO)C[C@H]1C,·,·,25,·,·,-18,·
C=Cc1ncc(OC)c2c1[nH]c1ccccc12,21,+,·,·,23,7,·
COc1ccc(CCNC(=O)c2cc3c(=O)n4ccccc4nc3n(CCN3CCOCC3)c2=N)cc1,0,+,9,-7,7,22,i
COc1ccc(S(=O)(=O)Nc2ccc3c(c2)C(=O)N([C@H](C)CO)C[C@@H](C)[C@@H](CN(C)Cc2ccccc2)OCCCC[C@@H](C)O3)cc1,·,·,·,·,·,5,·
Cc1nc2ccccc2c(=O)n1CCCN1CCOCC1,-6,+,-6,2,-17,·,i
CC(C)(C)Nc1c2ccccc2nc2ccccc12,-2,i,19,1,15,33,·
CNc1nc(-c2c[nH]c3ccccc23)cs1,-3,i,·,5,7,5,·
O=C(N/N=C/c1cccn1-c1ccc(O)cc1)c1cccc2ccccc12,-2,+,-46,-20,3,-4,i
COc1cccc(OC)c1C(=O)Nc1sc2c(c1C(N)=O)CCN(Cc1ccccc1)C2,2,i,-141,-5,8,-7,·
CCOc1ccc(C2=Nc3ccccc3C(c3ccc(N4CCOCC4)cc3)=NN2)cc1,-3,+,·,-16,24,-3,i
O=C(C[C@H]1C=C[C@@H](NS(=O)(=O)c2cccc(F)c2)[C@@H](CO)O1)NCc1ccc2c(c1)OCO2,·,·,-2,·,·,·,·
C#CCOCCOCCOCCNc1nc(N2CCN(C(=O)[C@H](CCCCN)n3cc(CN)nn3)CC2)nc(N2CCN(C(=O)[C@H](CCC(=O)O)n3cc([C@@H](N)[C@H](C)CC)nn3)CC2)n1,-7,i,-6,·,1,-8,·
CC1=NN(c2ccccc2)C(=O)C1=Cc1ccccc1,·,i,-1,·,·,0,·
COc1ccc(C(=O)Nn2c(SCc3ccc([N+](=O)[O-])cc3)nc3ccccc3c2=O)cc1,6,i,·,4,18,-4,·
Cc1nc(Nc2cccc(C(C)O)c2)c2nnn(Cc3ccccc3F)c2n1 (stereo not drawn),3,+,-17,-25,7,·,i
COCCNC(=O)/C(C#N)=C/c1c(N2CCN(c3ccccc3)CC2)nc2c(C)cccn2c1=O,5,+,-12,-30,20,-10,i
CCN(CC(=O)Nc1c(F)cccc1F)C(=O)C1CCN(C(=O)c2ccc(F)cc2)CC1,-4,i,-2,·,6,-10,·
COc1cccc(-c2ccc3c(c2)[C@H]2[C@H](CCN2S(=O)(=O)c2ccccc2OC)[C@H](CO)N3)c1,·,·,-35,·,·,-9,·
CN(C)CCCN(C(=O)c1ccc2c(c1)OCCO2)c1nc2ccc(Cl)cc2s1,10,i,33,40*,28,3,·
CN(C)c1ccc(/C=N/NC(=O)c2cccc(N3CCCC3=O)c2)cc1,6,+,·,-3,-12,·,i
O=C(NC1CCCCC1)N(CCN1CCOCC1)Cc1cc2cc3c(cc2[nH]c1=O)OCCO3,5,+,·,3,-5,8,+
Cc1cc2nc(C)c(=O)n(C)c2cc1C,14,+,·,-2,-5,·,i
C[C@@H]1CN([C@@H](C)CO)S(=O)(=O)c2ccc(C#Cc3ccc(F)cc3)cc2O[C@@H]1CN(C)C(=O)c1ccccn1,·,·,11,·,·,8,·
SMILES,UBC13 polyUb,Neddyl block,RAD52 inh,DNA FID counter,Apaf-1 inh,RAD54 branch,Neddyl inh conf
COc1ccc(Nc2nc(C)nc3c2oc2ccccc23)cc1,2,·,-1,-21,7,·,·
CN1C(=O)c2cc(NC(=O)NC3CCCC3)ccc2OC[C@H]2O[C@@H](CC(=O)O)CC[C@@H]21,·,·,-4,·,·,3,·
CC1(C)Cc2c(sc3nc(-c4cccs4)n(N)c(=O)c23)CO1,-17,+,·,-5,10,-1,i
COc1ccc(OC)c(NC(=O)CCN2C(=O)c3cccc([N+](=O)[O-])c3C2=O)c1,-9,i,9,-7,0,3,·
CN(C)CC(=O)N1CCCCN2[C@@H](CO)[C@H](c3ccc(/C=C/c4ccccc4)cc3)[C@@H]2C1,·,·,69*,·,·,31,·
CCCOc1ccc(-c2nc(C#N)c(N3CCc4ccccc4C3)o2)cc1,8,+,·,-1,12,-2,i
CC(C)C1Oc2cc3oc(=O)ccc3cc2C1=O (stereo not drawn),-2,+,4,-23,-14,3,i
O=C(Nc1ccc(N2CCOCC2)cc1)c1ccc2nc(-c3ccco3)c(-c3ccco3)nc2c1,-14,i,·,-5,15,9,·
CCC(=O)N1C[C@H](C)[C@H](OC)CN(C)C(=O)c2cc(NC(=O)Nc3cccc(F)c3)ccc2OC[C@H]1C,·,·,-14,·,·,-1,·
Nc1nnc(N)c2ccccc12,-2,+,-3,0,-4,·,i
COc1cccc(NC(=O)N[C@H]2C=C[C@H](CC(=O)NCc3ccccn3)O[C@H]2CO)c1,·,·,-3,·,·,·,·
CC(=O)Oc1c(-c2ccco2)oc2ccccc2c1=O,-8,+,-57,-1,-8,·,·
COc1ccc(NC(=O)Nc2ccc3c(c2)C(=O)N([C@@H](C)CO)C[C@@H](C)[C@H](CN(C)Cc2ccc(C(F)(F)F)cc2)OCCCC[C@@H](C)O3)cc1,·,·,-15,·,·,-3,·
COc1ccc2c3c([nH]c2c1)[C@@H](CO)N(Cc1ccccc1F)CC31CN(C(=O)C2CCC2)C1,·,·,-5,·,·,·,·
CC(=O)N1CCc2c(sc(NC(=O)c3cccc(N4C(=O)CCC4=O)c3)c2C(N)=O)C1,-13,i,-61,7,57*,-31,·
Cc1csc2ncc(C(=O)NCc3ccco3)c(=O)n12,2,+,-10,0,-12,2,i
Cn1ncc2cc3c(Nc4ccc(Cl)cc4)cccc3nc21,·,+,-21,·,·,5,+
CC(C)NC(=O)N1CCCCN2[C@H](CO)[C@@H](c3ccc(C#Cc4ccccc4)cc3)[C@H]2C1,·,·,14,·,·,2,·
Cc1ccc(S(=O)(=O)c2n[nH]n3c2nc(=O)c2ccccc23)cc1,1,+,·,-8,-4,-2,i
CCC(=O)N1[C@H](CO)[C@@H](c2ccc(C3=CCCC3)cc2)[C@@H]1CNC(=O)CN(C)C,·,·,·,·,·,8,·
CC1(C)Oc2ccc3ccc(=O)oc3c2/C(=C/O)C1=O,-9,+,-27,-3,-7,4,i
Cc1c(C)n(CCCN(C)C)c2ncnc(Nc3ccccc3)c12,9,+,11,12,11,9,i

# Assay outcomes: PubChem, several laboratories
